Assay type in all cases: functional
Test [1] has as its system Mus musculus. The experiment in a line: Effect on Serum cholesterol levels on CF1 male mice at a dose of 20 (mg/kg)/day after 16 days. In a few lines:
(§1)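 CF1 male mice (~25 g), drug suspended in 1% carboxymethylcellulose in water, given ip daily for 16 days; n = 6; vehicle control. Tail-vein blood on days 9 and 16, serum cholesterol by modified Liebermann–Burchard reaction; day-14 serum triglyceride by commercial kit; expressed as % control.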

In test [2] the test system is Mus musculus. The experiment in a line: Effect on Serum triglyceride levels on CF1 male mice at a dose of 20 (mg/kg)/day after 14 days. In outline: as §1
Test [3] relates to Mus musculus. The experiment in a line: Effect on Serum cholesterol levels on CF1 male mice at a dose of 20 (mg/kg)/day after 9 days. In outline: as §1

Molecules are shown by their SMILES.

In the case of `CC(=O)c1ccc(N2C(=O)c3ccccc3C2=O)cc1`, in the test on Mus musculus [1], the “Serum cholesterol (% of control)” value was 55%. Moreover, the Control amounted to 66% with Mus musculus [2] and 83% in the test with Mus musculus [3].
For `O=C(O)c1ccc(N2C(=O)c3ccccc3C2=O)cc1`, the “Serum cholesterol (% of control)” value in the test on Mus musculus [1] is recorded as 53%. For the same molecule, the Control with Mus musculus [2] is 58%; with Mus musculus [3], 89%.
Taken in the same sequence, the figures for `CCc1ccc(N2C(=O)c3ccccc3C2=O)cc1` were 89%, 96% and 89%.
As for `CCc1cccc(N2C(=O)c3ccccc3C2=O)c1`, in the test on Mus musculus [1], the “Serum cholesterol (% of control)” value turned out to be 82%. Moreover, the Control is 95% with Mus musculus [2] and 89% in the test with Mus musculus [3].
In the case of `CC(=O)c1cccc(N2C(=O)c3ccccc3C2=O)c1`, the “Serum cholesterol (% of control)” value in the test on Mus musculus [1] is 84%. Also, the Control came out at 74% in the test with Mus musculus [2] and 87% in the test with Mus musculus [3].
For `O=C(O)c1cccc(N2C(=O)c3ccccc3C2=O)c1`, in that order: 69%, 71% and 81%.
Consider `CCc1ccccc1N1C(=O)c2ccccc2C1=O`, for which, in the test on Mus musculus [1], the “Serum cholesterol (% of control)” value was determined as 103%. The Control in the test on Mus musculus [2] was found to be 92%; in the test with Mus musculus [3] it was 88%.
With `CCOC(=O)C(C)(C)Oc1ccc(Cl)cc1` [CLOFIBRATE], the “Serum cholesterol (% of control)” value in the test with Mus musculus [1] is recorded as 96%. Further, the values for the Control with Mus musculus [2] and in the test on Mus musculus [3] were 91% and 98%, respectively.
Turning to `O=C1c2ccccc2C(=O)N1c1ccccc1` [N-PHENYL-PHTHALIMIDE], in the test with Mus musculus [1], the “Serum cholesterol (% of control)” value came out at 57%. Also, the Control stood at 61% in the test with Mus musculus [2] and 92% in the test on Mus musculus [3].
As to `O=C(O)c1ccccc1N1C(=O)c2ccccc2C1=O` [N-PHTHALOYLANTHRANILIC ACID], the “Serum cholesterol (% of control)” value in the test with Mus musculus [1] is 77%. Also, the Control is given as 78% with Mus musculus [2] and 92% in the test with Mus musculus [3].
Turning to `O=C1NC(=O)c2ccccc21` [PHTHALIMIDE], the “Serum cholesterol (% of control)” value in the test with Mus musculus [1] is 57%. Further, the values for the Control with Mus musculus [2] and in the test with Mus musculus [3] were 44% and 63%, respectively.

Values taken from ChEMBL document CHEMBL1122328, “Hypolipidemic activity of phthalimide derivatives. 2. N-phenylphthalimide and derivatives” (1983).
